Results from ChEMBL document CHEMBL5649170, “Sustained microglial depletion with CSF1R inhibitor impairs parenchymal plaque development in an Alzheimer's disease model” (Nat Commun, 2019).
Activity calls are given as the source filed them. The rule behind the calls is not given here.

Legend:
[1] = Drug concentration in 5XFAD mouse brain at 75 ppm administered as rodent chow starting from 1.5 months and measured after 5 months; type: ADME, tissue-based; conditions: route po, time 3.5 months, read-out: Ct
In short: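 WT or 5xFAD mice were fed PLX3397 in AIN-76A chow at 600 ppm or 75 ppm from 1.5 to 5 months of age. Terminal brain and plasma drug concentrations were determined at study end.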

Mus musculus [2] = assay: Antialzheimer activity in 5XFAD mouse assessed as microglial numbers by measuring number of Iba positive cells per FOV in somatosensory cortex at 75 ppm administered as rodent chow starting from 1.5 months and measured after 5 months by immunolabeling based confocal microscopic analysis (reference value: 281 to 613); type: functional; conditions: route po, time 3.5 months, 2555 h
In short: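 5xFAD mice fed PLX3397 at 75 ppm in AIN-76A chow from 1.5 to 5 months of age; retrosplenial and somatosensory cortex sections stained with Thio-S and immunolabeled for IBA1; confocal imaging, IBA1+ cells and plaques quantified per region; two-tailed independent t-test, n = 4–5 per group, mean ± SEM.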

Aurora kinase B = Aurora kinase B (Homo sapiens, UniProt Q96GD4); assay: Inhibition of AURKB (unknown origin)
[3] = molecular target: Tyrosine-protein kinase receptor UFO (Homo sapiens, UniProt P30530); assay: Inhibition of AXL (unknown origin)
CDK9/cyclin T1 = CDK9/cyclin T1 (Homo sapiens, UniProt P50750); assay: Inhibition of CDK9/CyclinT1 (unknown origin); type: protein-complex assay
[4] = molecular target: Dual specificity tyrosine-phosphorylation-regulated kinase 3 (Homo sapiens, UniProt O43781); assay: Inhibition of DYRK3 (unknown origin)
[5] = molecular target: Tyrosine-protein kinase Fgr (Homo sapiens, UniProt P09769); assay: Inhibition of FGR (unknown origin)
[6] = molecular target: Tyrosine-protein kinase Fyn (Homo sapiens, UniProt P06241); assay: Inhibition of FYN (unknown origin)
[7] = molecular target: G protein-coupled receptor kinase 5 (Homo sapiens, UniProt P34947); assay: Inhibition of GRK5 (unknown origin)
[8] = molecular target: Glycogen synthase kinase-3 alpha (Homo sapiens, UniProt P49840); assay: Inhibition of GSK3A (unknown origin)
[9] = molecular target: Tyrosine-protein kinase Lck (Homo sapiens, UniProt P06239); assay: Inhibition of LCK (unknown origin)
[10] = molecular target: Leukocyte tyrosine kinase receptor (Homo sapiens, UniProt P29376); assay: Inhibition of LTK (unknown origin)
[11] = molecular target: Serine/threonine-protein kinase Nek2 (Homo sapiens, UniProt P51955); assay: Inhibition of NEK2 (unknown origin)
Sphingosine kinase 1 = Sphingosine kinase 1 (Homo sapiens, UniProt Q9NYA1); assay: Inhibition of SPHK1 (unknown origin)
[12] = molecular target: Tyrosine-protein kinase Yes (Homo sapiens, UniProt P07947); assay: Inhibition of YES1 (unknown origin)
[13] = molecular target: Receptor-type tyrosine-protein kinase FLT3 (Homo sapiens, UniProt P36888); assay: Inhibition of FLT3 (unknown origin) in presence of ATP by enzymatic assay
[14] = AUC (0 to infinity) in mouse at 45 mg/kg, po administered as single dose via gavage; type: ADME, organism-based; conditions: in vivo
[15] = Cmax in dog at 45 mg/kg, po administered as single dose via gavage; type: ADME, organism-based, Canis lupus familiaris; conditions: in vivo
[16] = Oral bioavailability in dog at 45 mg/kg administered as single via gavage; type: ADME, organism-based, Canis lupus familiaris; conditions: in vivo
Mus musculus [17] = assay: Antialzheimer activity in 5XFAD mouse assessed as number of Iba positive cells per FOV in somatosensory cortex at 1200 ppm administered as rodent chow starting from 1.5 months and measured after 7 months (reference value: 335 to 848); type: functional; conditions: route po, time 5.5 months, 4015 h
[18] = Toxicity in wildtype mouse assessed as time spent in center zone at 1200 ppm administered as rodent chow for 10 to 24 weeks by Open field test (reference value: 32.4 to 76.1 sec); conditions: in vivo, po, time 10-24 weeks
Mus musculus [19] = assay: Antialzheimer activity in 5XFAD mouse assessed as number of pyroglutamate-3-modified positive plaques per FOV in cortex at 1200 ppm administered as rodent chow starting from 1.5 months and measured after 7 months by Thio-S staining based confocal microscopic analysis (reference value: 14 to 34); type: functional; conditions: route po, time 5.5 months, 4015 h
Mus musculus [20] = assay: Antialzheimer activity in 5XFAD mouse assessed as number of Iba1 positive cells per FOV in subiculum at 1200 ppm administered as rodent chow starting from 1.5 months and measured after 7 months by immunolabeling based confocal microscopic analysis (reference value: 1284 to 1582); type: functional; conditions: route po, time 5.5 months, 4015 h
Mus musculus [21] = assay: Antialzheimer activity in 5XFAD mouse assessed as alteration in plaque morphology by measuring average plaque circularity in thalamus at 1200 ppm administered as rodent chow starting from 1.5 months and measured after 7 months by Thio-S labeling based confocal microscopic analysis (reference value: 0.257 to 0.365); type: functional; conditions: route po, time 5.5 months, 4015 h
Mus musculus [22] = assay: Antialzheimer activity in 5XFAD mouse assessed as ApoE immunoreactivity by measuring reduction in core ApoE in cortex at 1200 ppm administered as rodent chow starting from 1.5 months and measured after 7 months by immunolabeling based confocal microscopic analysis relative to control; type: functional; parameters: scale not given: the % may be the effect or the level left; conditions: route po, time 5.5 months, 4015 h
[23] = Effect on Cx3cr1 gene expression in 5XFAD mouse thalamus at 1200 ppm administered as rodent chow starting from 1.5 months and measured after 7 months by RNA-Seq analysis (reference value: 15.006 to 17.756 RPKM); type: functional; conditions: route po, time 5.5 months, 4015 h
[24] = Effect on Dusp5 gene expression in wildtype mouse hippocampus assessed as percent change in Reads Per kilo base per Million mapped reads at 1200 ppm administered as rodent chow starting from 1.5 months and measured after 7 months by RNA-Seq analysis (reference value: 75.632 to 114.605 %); type: functional; conditions: route po, time 5.5 months, 4015 h
[25] = Effect on Chrm3 gene expression in wildtype mouse hippocampus assessed as percent change in Reads Per kilo base per Million mapped reads at 1200 ppm administered as rodent chow starting from 1.5 months and measured after 7 months by RNA-Seq analysis (reference value: 85.337 to 114.189 %); type: functional; conditions: route po, time 5.5 months, 4015 h
In short: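 WT and 5xFAD mice were treated with 1200 ppm PLX5622 chow or control chow from 1.5 to 7 months of age. Brains were microdissected into cortex, hippocampus and thalamus, and RNA was extracted from tissue powder. Whole-transcriptome RNA-Seq libraries were sequenced, with n = 4 per group per region (48 samples).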

Mus musculus [26] = assay: Prevention of P2ry12 gene upregulation in 5XFAD mouse hippocampus at 1200 ppm administered as rodent chow starting from 1.5 months and measured after 7 months by Nanostring analysis; type: functional, tissue-based; conditions: route po, time 5.5 months
Mus musculus [27] = assay: Prevention of Grn gene upregulation in 5XFAD mouse hippocampus at 1200 ppm administered as rodent chow starting from 1.5 months and measured after 7 months by Nanostring analysis; type: functional, tissue-based; conditions: route po, time 5.5 months
Mus musculus [28] = assay: (§1) Antialzheimer activity in 5XFAD mouse assessed as number of This-S positive cells per FOV in retro spinal cortex at 1200 ppm administered as rodent chow starting from 1.5 months to 4 months followed by compound removal and measured after 1 months by immunolabelling based confocal microscopic analysis (reference value: 63 to 124); type: functional; conditions: route po, time 2.5 months, 1825 h
In short: (§2)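 For the repopulation paradigm, 5xFAD mice ate 1200 ppm PLX5622 chow from 1.5 to 4 months of age. Inhibitor chow was then withdrawn, and brains were examined one month later. Sections were stained with Thio-S and immunolabeled for IBA1, then analysed by confocal microscopy in cortical regions.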

Mus musculus [29] = assay: as §1, with “somatosensory” for “retro spinal”, “34” for “63”, “79)” for “124)”; type: functional; conditions: route po, time 2.5 months, 1825 h; in short: as §2

Sequence of G protein-coupled receptor kinase 5 (P34947 whole entry): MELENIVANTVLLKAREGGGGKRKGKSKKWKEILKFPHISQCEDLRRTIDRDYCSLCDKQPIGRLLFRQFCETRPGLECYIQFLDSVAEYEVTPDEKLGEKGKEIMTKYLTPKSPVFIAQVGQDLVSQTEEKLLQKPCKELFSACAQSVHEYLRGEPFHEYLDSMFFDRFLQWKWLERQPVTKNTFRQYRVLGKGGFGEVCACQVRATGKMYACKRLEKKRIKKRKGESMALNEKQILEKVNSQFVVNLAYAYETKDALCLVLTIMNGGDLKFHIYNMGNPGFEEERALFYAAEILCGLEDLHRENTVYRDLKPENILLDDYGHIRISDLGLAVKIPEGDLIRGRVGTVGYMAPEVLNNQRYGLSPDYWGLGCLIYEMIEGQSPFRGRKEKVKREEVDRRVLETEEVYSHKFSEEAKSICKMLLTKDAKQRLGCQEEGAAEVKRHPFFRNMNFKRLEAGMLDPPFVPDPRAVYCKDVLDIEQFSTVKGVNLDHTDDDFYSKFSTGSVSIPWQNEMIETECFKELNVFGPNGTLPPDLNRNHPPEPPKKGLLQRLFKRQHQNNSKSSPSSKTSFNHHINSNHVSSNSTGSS
Sequence of Tyrosine-protein kinase Fyn (P06241 whole entry): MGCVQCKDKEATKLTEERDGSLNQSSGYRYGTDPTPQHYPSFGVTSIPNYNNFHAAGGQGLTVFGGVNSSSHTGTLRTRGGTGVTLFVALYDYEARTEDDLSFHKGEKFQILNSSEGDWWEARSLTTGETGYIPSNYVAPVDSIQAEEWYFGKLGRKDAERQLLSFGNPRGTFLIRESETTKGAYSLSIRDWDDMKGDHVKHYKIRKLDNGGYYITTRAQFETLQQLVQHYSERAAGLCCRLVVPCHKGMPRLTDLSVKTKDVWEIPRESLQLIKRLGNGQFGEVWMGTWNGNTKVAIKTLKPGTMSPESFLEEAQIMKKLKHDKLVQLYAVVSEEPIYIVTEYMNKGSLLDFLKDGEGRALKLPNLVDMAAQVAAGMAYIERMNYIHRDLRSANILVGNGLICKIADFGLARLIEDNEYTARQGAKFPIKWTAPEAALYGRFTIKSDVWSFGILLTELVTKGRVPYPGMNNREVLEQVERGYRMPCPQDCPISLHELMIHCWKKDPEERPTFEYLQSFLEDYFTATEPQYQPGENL
Sequence of Sphingosine kinase 1 (Q9NYA1 whole entry): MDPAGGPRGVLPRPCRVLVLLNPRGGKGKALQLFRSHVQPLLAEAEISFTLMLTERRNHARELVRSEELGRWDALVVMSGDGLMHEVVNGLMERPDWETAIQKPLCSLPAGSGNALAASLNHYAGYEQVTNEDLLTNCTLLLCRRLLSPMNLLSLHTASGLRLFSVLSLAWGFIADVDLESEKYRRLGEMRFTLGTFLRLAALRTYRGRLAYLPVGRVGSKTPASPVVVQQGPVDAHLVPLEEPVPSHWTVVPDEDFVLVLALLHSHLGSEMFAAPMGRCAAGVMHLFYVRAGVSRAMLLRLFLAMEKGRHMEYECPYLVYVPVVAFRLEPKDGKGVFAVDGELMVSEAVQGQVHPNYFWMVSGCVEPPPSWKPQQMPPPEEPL
Sequence of Glycogen synthase kinase-3 alpha (P49840 whole entry): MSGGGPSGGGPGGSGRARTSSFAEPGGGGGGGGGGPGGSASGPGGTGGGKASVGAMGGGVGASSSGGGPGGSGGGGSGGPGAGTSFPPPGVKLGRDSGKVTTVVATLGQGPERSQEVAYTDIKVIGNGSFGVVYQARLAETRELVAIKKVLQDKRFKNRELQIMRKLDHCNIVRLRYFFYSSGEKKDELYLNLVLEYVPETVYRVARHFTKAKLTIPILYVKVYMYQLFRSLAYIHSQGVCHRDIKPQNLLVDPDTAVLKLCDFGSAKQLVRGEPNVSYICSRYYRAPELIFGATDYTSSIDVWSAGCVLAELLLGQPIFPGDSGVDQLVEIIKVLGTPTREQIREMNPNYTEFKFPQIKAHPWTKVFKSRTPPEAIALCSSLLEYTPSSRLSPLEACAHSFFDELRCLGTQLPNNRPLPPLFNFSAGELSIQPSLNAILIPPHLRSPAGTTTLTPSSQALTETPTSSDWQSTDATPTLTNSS
Sequence of Leukocyte tyrosine kinase receptor (P29376 whole entry): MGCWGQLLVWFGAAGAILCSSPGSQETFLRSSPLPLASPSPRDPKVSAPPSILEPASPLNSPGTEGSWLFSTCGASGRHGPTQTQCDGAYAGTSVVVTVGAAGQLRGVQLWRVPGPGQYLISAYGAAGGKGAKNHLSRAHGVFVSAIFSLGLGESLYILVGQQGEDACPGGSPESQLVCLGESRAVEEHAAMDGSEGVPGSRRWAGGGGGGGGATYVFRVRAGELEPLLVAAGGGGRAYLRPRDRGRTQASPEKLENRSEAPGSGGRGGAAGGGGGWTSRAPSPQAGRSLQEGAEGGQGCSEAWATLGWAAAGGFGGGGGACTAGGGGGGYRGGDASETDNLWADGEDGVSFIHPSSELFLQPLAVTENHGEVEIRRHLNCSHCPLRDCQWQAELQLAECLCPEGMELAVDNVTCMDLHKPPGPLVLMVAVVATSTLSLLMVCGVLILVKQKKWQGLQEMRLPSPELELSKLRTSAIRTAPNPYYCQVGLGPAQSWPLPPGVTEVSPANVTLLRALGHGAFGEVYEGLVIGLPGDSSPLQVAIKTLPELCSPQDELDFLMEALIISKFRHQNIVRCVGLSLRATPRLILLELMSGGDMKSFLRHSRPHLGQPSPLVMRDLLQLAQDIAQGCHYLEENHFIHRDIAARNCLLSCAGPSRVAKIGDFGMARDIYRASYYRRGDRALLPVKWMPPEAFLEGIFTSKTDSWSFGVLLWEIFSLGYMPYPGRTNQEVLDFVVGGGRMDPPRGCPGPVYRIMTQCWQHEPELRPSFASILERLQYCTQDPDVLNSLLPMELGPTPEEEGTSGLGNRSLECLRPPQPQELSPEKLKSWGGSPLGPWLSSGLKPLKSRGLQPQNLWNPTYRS
Sequence of Tyrosine-protein kinase receptor UFO (P30530 whole entry): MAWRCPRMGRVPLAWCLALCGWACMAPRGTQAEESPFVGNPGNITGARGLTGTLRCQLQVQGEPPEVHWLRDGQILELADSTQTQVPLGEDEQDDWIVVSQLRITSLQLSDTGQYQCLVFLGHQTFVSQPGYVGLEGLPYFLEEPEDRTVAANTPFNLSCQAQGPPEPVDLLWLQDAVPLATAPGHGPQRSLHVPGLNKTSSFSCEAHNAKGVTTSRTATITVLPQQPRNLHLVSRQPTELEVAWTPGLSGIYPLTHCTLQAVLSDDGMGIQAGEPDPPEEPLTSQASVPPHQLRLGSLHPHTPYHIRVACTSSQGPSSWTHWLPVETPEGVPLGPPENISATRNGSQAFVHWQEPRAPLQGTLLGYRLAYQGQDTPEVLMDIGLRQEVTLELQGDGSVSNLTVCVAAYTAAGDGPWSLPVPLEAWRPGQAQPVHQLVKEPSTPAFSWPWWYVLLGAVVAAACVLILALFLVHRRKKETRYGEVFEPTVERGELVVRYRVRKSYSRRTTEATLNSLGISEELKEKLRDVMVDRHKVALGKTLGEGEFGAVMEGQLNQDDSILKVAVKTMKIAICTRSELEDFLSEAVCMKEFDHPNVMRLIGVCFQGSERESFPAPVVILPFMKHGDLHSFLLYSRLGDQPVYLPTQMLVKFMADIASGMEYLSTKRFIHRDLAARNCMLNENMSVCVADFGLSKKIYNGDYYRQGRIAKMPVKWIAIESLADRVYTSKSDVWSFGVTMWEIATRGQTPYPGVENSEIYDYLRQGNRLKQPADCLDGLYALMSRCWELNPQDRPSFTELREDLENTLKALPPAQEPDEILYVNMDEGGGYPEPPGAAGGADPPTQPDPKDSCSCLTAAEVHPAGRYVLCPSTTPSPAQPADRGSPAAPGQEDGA
Sequence of Receptor-type tyrosine-protein kinase FLT3 (P36888 whole entry): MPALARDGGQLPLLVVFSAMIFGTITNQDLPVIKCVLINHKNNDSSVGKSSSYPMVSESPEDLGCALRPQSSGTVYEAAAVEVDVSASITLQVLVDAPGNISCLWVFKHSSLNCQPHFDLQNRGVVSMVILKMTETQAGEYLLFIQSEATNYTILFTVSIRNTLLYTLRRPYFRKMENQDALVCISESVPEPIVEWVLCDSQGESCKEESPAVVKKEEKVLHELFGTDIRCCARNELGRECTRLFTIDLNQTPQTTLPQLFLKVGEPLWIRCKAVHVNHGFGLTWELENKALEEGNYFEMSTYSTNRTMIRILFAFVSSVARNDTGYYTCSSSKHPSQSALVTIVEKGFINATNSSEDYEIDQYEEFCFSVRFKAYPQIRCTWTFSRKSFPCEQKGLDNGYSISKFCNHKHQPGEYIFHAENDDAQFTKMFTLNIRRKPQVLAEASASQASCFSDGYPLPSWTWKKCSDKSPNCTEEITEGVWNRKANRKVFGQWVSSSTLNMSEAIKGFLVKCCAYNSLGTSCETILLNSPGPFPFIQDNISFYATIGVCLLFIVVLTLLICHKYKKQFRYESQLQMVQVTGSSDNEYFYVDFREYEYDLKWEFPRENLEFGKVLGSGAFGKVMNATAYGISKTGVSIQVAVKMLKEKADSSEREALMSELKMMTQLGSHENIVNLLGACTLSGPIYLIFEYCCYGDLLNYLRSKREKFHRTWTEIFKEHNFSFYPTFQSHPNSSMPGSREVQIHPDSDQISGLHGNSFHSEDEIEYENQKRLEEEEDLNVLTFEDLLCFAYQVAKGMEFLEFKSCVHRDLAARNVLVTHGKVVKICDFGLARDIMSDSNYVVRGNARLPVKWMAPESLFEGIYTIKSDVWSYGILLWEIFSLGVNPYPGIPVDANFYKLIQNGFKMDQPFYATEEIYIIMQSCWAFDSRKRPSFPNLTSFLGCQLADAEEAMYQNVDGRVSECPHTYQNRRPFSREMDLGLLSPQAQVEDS

FC(F)(F)c1ccc(CNc2ccc(Cc3c[nH]c4ncc(Cl)cc34)cn2)cn1 [PEXIDARTINIB] showed a concentration at 2555 h [1] of 600 nM and an Activity (Mus musculus [2]) of 345.
COc1ncc(F)cc1CNc1ccc(Cc2c[nH]c3ncc(C)cc23)c(F)n1 [PLX-5622] showed an IC50 (Aurora kinase B) of over 1000 nM, an IC50 [3] of over 1000 nM and an IC50 (CDK9/cyclin T1) of over 1000 nM. It also gave an IC50 [4] of over 1000 nM, an IC50 [5] of over 1000 nM and an IC50 [6] of over 1000 nM. For the same compound, the IC50 [7] was over 1000 nM, the IC50 [8] was over 1000 nM and the IC50 [9] was over 1000 nM. For the same compound, the IC50 [10] was over 1000 nM, the IC50 [11] was over 1000 nM and the IC50 (Sphingosine kinase 1) was over 1000 nM. The IC50 [12] was over 1000 nM, the IC50 [13] was 390 nM and the AUC(0-inf) [14] was 215 µg·h/mL. It also gave a Cmax [15] of 3630 ng/mL, a bioavailability [16] of 34% and an Activity (Mus musculus [17]) of 0. The Time [18] was 12.7 s, the Activity (Mus musculus [19]) was 0 and the Activity (Mus musculus [20]) was 25. For the same compound, the Activity (Mus musculus [21]) was 0.175, the Activity (Mus musculus [22]) was about 50% and the Activity [23] was 0.179 RPKM. For the same compound, the Activity [24] was 94.671%, the Activity [25] was 79.458% and the Activity (Mus musculus [26]) was “Active”. For the same compound, the Activity (Mus musculus [27]) was “Active”, the Activity (Mus musculus [28]) was 60 and the Activity (Mus musculus [29]) was 15.
